In data set [1] the test system is Proteus. The experiment in a line: Antibacterial activity against Proteus spp. assessed as growth inhibition after 18 to 24 hrs. It counts as functional. The procedure, abridged: (§1)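 Clinical isolates from a regional epidemiology institute. Broth microdilution: inoculum 5 × 10⁵ CFU/ml in Müller-Hinton broth (pH 7.3) with serial concentrations of salts, incubated at 35 °C for 18–24 h. MIC taken as lowest concentration with no detectable bacterial growth.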

Data set [2] concerns Klebsiella pneumoniae. The experiment in a line: Antibacterial activity against Klebsiella pneumoniae assessed as growth inhibition after 18 to 24 hrs. The class given is functional. In outline: as §1
Data set [3] has as its system Staphylococcus epidermidis. The experiment in a line: Antibacterial activity against Staphylococcus epidermidis assessed as growth inhibition after 18 to 24 hrs. The class given is functional. The procedure, abridged:
as §1

Data set [4] has as its system Staphylococcus aureus. The experiment in a line: Antibacterial activity against Staphylococcus aureus assessed as growth inhibition after 18 to 24 hrs. The class given is functional. The procedure, abridged: as §1
For data set [5], the system named is Staphylococcus aureus. The experiment in a line: Antibacterial activity against Staphylococcus aureus 25923 assessed as decrease in zeta potential of plasmid DNA at 0.1 mg/ml after 1 hr by light scatterning method (reference value: -50.7 +/- 1 mV). It counts as functional.
Data set [6] concerns Staphylococcus aureus. The experiment in a line: Antibacterial activity against Staphylococcus aureus 25923 assessed as decrease in zeta potential of plasmid DNA at 0.01 mg/ml after 1 hr by light scatterning method (reference value: -50.7 +/- 1 mV). It counts as functional.
Data set [7] deals with Staphylococcus aureus. The experiment in a line: Antibacterial activity against Staphylococcus aureus 25923 assessed as increase in polydispersity index of plasmid DNA at 0.1 mg/ml after 1 hr by light scatterning method (reference value: 0.425 no unit). The class given is functional.
For data set [8], the system named is Staphylococcus aureus. The experiment in a line: Antibacterial activity against Staphylococcus aureus 25923 assessed as increase in polydispersity index of plasmid DNA at 0.01 mg/ml after 1 hr by light scatterning method (reference value: 0.425 no unit). The class given is functional.
Data set [9] concerns Staphylococcus aureus. The experiment in a line: Antibacterial activity against Staphylococcus aureus 25923 assessed as increase in hydrodynamic diameter of plasmid DNA at 0.1 mg/ml after 1 hr by light scatterning method (reference value: 360.7 +/- 18 nm). The class given is functional.
The test system of data set [10] is Staphylococcus aureus. The experiment in a line: Antibacterial activity against Staphylococcus aureus 25923 assessed as increase in hydrodynamic diameter of plasmid DNA at 0.01 mg/ml after 1 hr by light scatterning method (reference value: 360.7 +/- 18 nm). The class given is functional.
Data set [11] concerns Staphylococcus aureus. The experiment in a line: Antibacterial activity against Staphylococcus aureus 25923 assessed as DNA migration out of cells at 10 ug/ml after 1 hr by SYBR green staining-based fluorescent microscopic analysis. The class given is functional, organism-based. The procedure, abridged: (§2)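 S. aureus 25923 pre-grown on blood agar at 37 °C, cultured overnight in Müller-Hinton broth (pH 7.3), pelleted and resuspended in PBS. After treatment, cells centrifuged 3000 g 15 min, washed twice in PBS, embedded in agarose microgels, lysed, stained with SYBR Green I and imaged by fluorescence microscopy.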

Data set [12] concerns Staphylococcus aureus. The experiment in a line: Antibacterial activity against Staphylococcus aureus 25923 assessed as DNA fragmentation at 10 ug/ml after 1 hr by SYBR green staining-based fluorescent microscopic analysis. It counts as functional, organism-based. The procedure, abridged:
as §2

Data set [13] can be described thus: Cytotoxicity against human skin fibroblasts after 72 hrs by MTT assay. The arrangement: species or system Skin fibroblast. The procedure, abridged:
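Human skin fibroblasts seeded at 3000 cells/well, attached overnight, then exposed to salt solutions (1 µg/ml–1 mg/ml) for 72 h at 37 °C, 5% CO₂. Cells washed with fresh medium and subjected to MTT assay; reduced product read at 550 nm. CC50 derived.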
For orientation: Tetrazolium dyes change colour on reduction, which living cells bring about.

The test system of data set [14] is Staphylococcus aureus. The experiment in a line: Antibacterial activity against Staphylococcus aureus 25923 assessed as partial DNA fragmentation at 0.01 to 10 mg/ml after 1 hr by agarose gel electrophoresis method.

Values after ≈ are worked out from the molar mass of the structure shown. Active and inactive are the calls of the source. The rule behind the calls is not given here.

A word on the MIC: it is the lowest concentration found to suppress growth. With `Cc1nc(C[P+](c2ccccc2)(c2ccccc2)c2ccccc2)c(C[P+](c2ccccc2)(c2ccccc2)c2ccccc2)c(CO)c1O`, the minimum inhibitory concentration (MIC) was greater than 1000 µg/mL in [1], greater than 1000 µg/mL in [2], 1000 µg/mL in data set [3] and 1000 µg/mL in data set [4].
Regarding `Cl.OCc1c(C[P+](c2ccccc2)(c2ccccc2)c2ccccc2)cnc(C[P+](c2ccccc2)(c2ccccc2)c2ccccc2)c1O.[Cl-].[Cl-]`, the MIC was greater than 1000 µg/mL in [1], greater than 1000 µg/mL in data set [2], 250 µg/mL in data set [3] and 250 µg/mL in data set [4].
Turning to `Cc1ncc(C[P+](c2ccccc2)(c2ccccc2)c2ccccc2)c2c1OC(C)(C)OC2.[Cl-]`, the MIC in data set [1] is greater than 1000 µg/mL; in data set [2], greater than 1000 µg/mL; in data set [3], 1000 µg/mL; in data set [4], 1000 µg/mL.
For `Cl.OCc1c(O)c(C[P+](c2ccccc2)(c2ccccc2)c2ccccc2)nc(C[P+](c2ccccc2)(c2ccccc2)c2ccccc2)c1C[P+](c1ccccc1)(c1ccccc1)c1ccccc1.[Cl-].[Cl-].[Cl-]`, the MIC in data set [1] was greater than 1000 µg/mL; in data set [2] it was greater than 1000 µg/mL; in [3], 500 µg/mL; in data set [4], 500 µg/mL.
As for `Cc1nc(CO)c(C[P+](c2ccccc2)(c2ccccc2)c2ccccc2)c(CO)c1O.Cl.[Cl-]`, the MIC in [1] is greater than 1000 µg/mL; in [2] it was greater than 1000 µg/mL; in data set [3], 1000 µg/mL; in data set [4], 1000 µg/mL.
Take `CC1(C)OCc2c(C[P+](c3ccccc3)(c3ccccc3)c3ccccc3)c(C[P+](c3ccccc3)(c3ccccc3)c3ccccc3)nc(C[P+](c3ccccc3)(c3ccccc3)c3ccccc3)c2O1.[Cl-].[Cl-].[Cl-]`: the MIC in [1] was greater than 1000 µg/mL; in data set [2], greater than 1000 µg/mL; in data set [3], 50 µg/mL; in data set [4] it was 50 µg/mL.
As to `CC(=O)Oc1c(C)nc(C[P+](c2ccccc2)(c2ccccc2)c2ccccc2)c2c1COC(C)(C)OC2.[Cl-]`, the MIC is greater than 1000 µg/mL in data set [1], greater than 1000 µg/mL in [2], 100 µg/mL in data set [3] and 100 µg/mL in data set [4].
`Cc1ncc(C[P+](c2ccccc2)(c2ccccc2)c2ccccc2)c(CO)c1O.Cl.[Cl-]`: the minimal inhibitory concentration (MIC) in data set [1] was greater than 1000 µg/mL; in data set [2], greater than 1000 µg/mL; in data set [3], 1000 µg/mL; in data set [4] it was 1000 µg/mL.
As for `CC1(C)OCc2c(C[P+](c3ccccc3)(c3ccccc3)c3ccccc3)cnc(C[P+](c3ccccc3)(c3ccccc3)c3ccccc3)c2O1.[Cl-].[Cl-]`, the MIC is greater than 1000 µg/mL in data set [1], greater than 1000 µg/mL in [2], 50 µg/mL in [3] and 62.5 µg/mL in data set [4].
As for `Cc1nc(C[P+](c2ccccc2)(c2ccccc2)c2ccccc2)c(CO)c(CO)c1O.Cl.[Cl-]`, the minimum inhibitory concentration (MIC) was greater than 1000 µg/mL in data set [1], greater than 1000 µg/mL in data set [2], 1000 µg/mL in data set [3] and 1000 µg/mL in data set [4].
As usually defined, the CC50 is the concentration that lowers cell viability or growth by half. As to `Cc1nc(C[P+](c2ccccc2)(c2ccccc2)c2ccccc2)c(C[P+](c2ccccc2)(c2ccccc2)c2ccccc2)c2c1OC(C)(C)OC2.[Cl-].[Cl-]`, the Activity is listed as -35.2 mV in [5]; -46.6 mV in data set [6]; 0.844 in data set [7]; 0.717 in [8]; 452.3 nm in data set [9]; 500.9 nm in data set [10]. For the same compound, the outcome in [11], in data set [12] and in data set [14] was Active. This compound also showed a CC50 at 72 h in data set [13] of 160 µg/mL. In addition, the minimum inhibitory concentration (MIC) is greater than 1000 µg/mL in data set [1], greater than 1000 µg/mL in data set [2], 5 µg/mL in data set [3] and 5 µg/mL in data set [4].
On to `CC1(C)OCc2c(CO)c(CO)nc(C[P+](c3ccccc3)(c3ccccc3)c3ccccc3)c2O1.[Cl-]`, for which the minimum inhibitory concentration (MIC) in [1], in [2], in [3] and in data set [4] was greater than 1000 µg/mL throughout.
Regarding `CN[C@H](CC(C)C)C(=O)N[C@H]1C(=O)N[C@@H](CC(N)=O)C(=O)N[C@H]2C(=O)N[C@H]3C(=O)N[C@H](C(=O)N[C@H](C(=O)O)c4cc(O)cc(O)c4-c4cc3ccc4O)[C@H](O)c3ccc(c(Cl)c3)Oc3cc2cc(c3O[C@@H]2O[C@H](CO)[C@@H](O)[C@H](O)[C@H]2O[C@H]2C[C@](C)(N)[C@H](O)[C@H](C)O2)Oc2ccc(cc2Cl)[C@H]1O` [VANCOMYCIN], the minimum inhibitory concentration (MIC) in [1] was greater than 1000 µg/mL; in data set [2], greater than 1000 µg/mL; in data set [3] it was 2.5 µg/mL (≈ 1.73 µM); in data set [4], 2.5 µg/mL (≈ 1.73 µM).
Regarding `Cl.OCc1nc(C[P+](c2ccccc2)(c2ccccc2)c2ccccc2)c(O)c(CO)c1CO.[Cl-]`, the minimum inhibitory concentration (MIC) in data set [1], in data set [2], in data set [3] and in data set [4] was greater than 1000 µg/mL throughout.
